Measured values: ChEMBL document CHEMBL4261518, “Side chain-functionalized aniline-derived ursolic acid derivatives as multidrug resistance reversers that block the nuclear factor-kappa B (NF-κB) pathway and cell proliferation” (Medchemcomm, 2017)

Legend:
[1] = tested on: MGC-803; experiment: Cytotoxicity against human MGC803 cells after 48 hrs by MTT assay; format: functional, cell-based; details: MGC-803, 48 h
Method in brief: (§1)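 Cells grown overnight in DMEM + 10% FBS at 37 °C under 5% CO2, then given a range of compound concentrations for 48 h. MTT added for about 4 h, medium replaced by DMSO, absorbance read at 570/630 nm. IC50 reported as mean ± SD of five independent experiments.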

[2] = Cytotoxicity against human SPCA2 cells after 48 hrs by MTT assay; format: functional, cell-based; details: SPCA2, 48 h; method in brief: as §1
[3] = tested on: NCI-H460; experiment: Cytotoxicity against human NCI-H460 cells after 48 hrs by MTT assay; format: functional, cell-based; details: NCI-H460, 48 h; method in brief: as §1
[4] = tested on: A549; experiment: Cytotoxicity against human A549 cells after 48 hrs by MTT assay; format: functional, cell-based; details: A549, 48 h; method in brief: as §1
[5] = tested on: T-24; experiment: Cytotoxicity against human T24 cells after 48 hrs by MTT assay; format: functional, cell-based; details: T-24, 48 h; method in brief: as §1
[6] = tested on: L02; experiment: Cytotoxicity against human HL7702 cells after 48 hrs by MTT assay; format: cell-based; details: L02, 48 h; method in brief: as §1
[7] = Inhibition of TNFalpha-induced NF-kB (unknown origin) activation expressed in human NCI-H460 cells after 7 hrs by luciferase reporter gene assay; format: cell-based; details: NCI-H460, 7 h
Method in brief: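 NCI-H460 cells transiently co-transfected with pNF-κB-Luc reporter and pSV-β-galactosidase internal control by lipofectamine. Medium changed after 6 h, then 6 h further culture. TNF-α (15 ng ml–1) plus compound given together for 7 h. Luciferase ratio to TNF-α-only cells, corrected for non-TNF background and viability. IC50 from sigmoidal variable-slope fit.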

[8] = tested on: NCI-H460; experiment: Cytotoxicity against human NCI-H460 cells harboring pNF-kB-Luc assessed as reduction in cell viability after 7 hrs by MTT assay relative to control; parameters: concentration or dose not given beside the values; details: nci-h460, 7 h
[9] = Cytotoxicity against human NCI-H460/DOX cells after 48 hrs by MTT assay; format: functional, cell-based; details: NCI-H460, 48 h; method in brief: as §1
[10] = tested on: HepG2; experiment: Cytotoxicity against human HepG2 cells after 48 hrs by MTT assay; format: functional, cell-based; details: HepG2, 48 h; method in brief: as §1
[11] = Cytotoxicity against human HepG2/DOX cells after 48 hrs by MTT assay; format: functional, cell-based; method in brief: as §1

| Compound | IC50 [1] | IC50 [2] | IC50 [3] | IC50 [4] | IC50 [5] | IC50 [6] | IC50 [7] | Activity [8] | IC50 [9] | IC50 [10] | IC50 [11] |
| --- | --- | --- | --- | --- | --- | --- | --- | --- | --- | --- | --- |
| COc1ccc(NC(=O)COC(=O)[C@]23CC[C@@H](C)[C@H](C)[C@H]2C2=CC[C@@H]4[C@@]5(C)CCC(=O)C(C)(C)[C@@H]5CC[C@@]4(C)[C@]2(C)CC3)cc1 | 27.9 µM | 19.4 µM | 17.6 µM | 24.6 µM | 26.2 µM | > 50 µM | 16 µM | < 5% | – | – | – |
| Cc1cccc(NC(=O)COC(=O)[C@]23CC[C@@H](C)[C@H](C)[C@H]2C2=CC[C@@H]4[C@@]5(C)CCC(=O)C(C)(C)[C@@H]5CC[C@@]4(C)[C@]2(C)CC3)c1 | > 50 µM | > 50 µM | > 50 µM | > 50 µM | > 50 µM | > 50 µM | – | – | – | – | – |
| CC(=O)O[C@H]1CC[C@]2(C)[C@H]3CC=C4[C@@H]5[C@@H](C)[C@H](C)CC[C@]5(C(=O)Nc5cccc(C)c5)CC[C@@]4(C)[C@]3(C)CC[C@H]2C1(C)C | > 50 µM | > 50 µM | > 50 µM | > 50 µM | > 50 µM | > 50 µM | – | – | – | – | – |
| Cc1ccccc1NC(=O)COC(=O)[C@]12CC[C@@H](C)[C@H](C)[C@H]1C1=CC[C@@H]3[C@@]4(C)CCC(=O)C(C)(C)[C@@H]4CC[C@@]3(C)[C@]1(C)CC2 | 16.2 µM | 18.7 µM | 14 µM | 16.2 µM | 17.8 µM | > 50 µM | 16.2 µM | < 5% | – | – | – |
| COc1ccc(NC(=O)[C@]23CC[C@@H](C)[C@H](C)[C@H]2C2=CC[C@@H]4[C@@]5(C)CC[C@H](OC(C)=O)C(C)(C)[C@@H]5CC[C@@]4(C)[C@]2(C)CC3)cc1OC | 27.8 µM | 12.9 µM | 11.9 µM | 22.9 µM | 24.7 µM | > 50 µM | 10.1 µM | < 5% | – | – | – |
| COc1cccc2c1C(=O)c1c(O)c3c(c(O)c1C2=O)C[C@@](O)(C(=O)CO)C[C@@H]3O[C@H]1C[C@H](N)[C@H](O)[C@H](C)O1 [DOXORUBICIN] | – | – | – | – | – | – | – | – | > 50 µM | 6.91 µM | > 50 µM |
| COc1cc(NC(=O)[C@]23CC[C@@H](C)[C@H](C)[C@H]2C2=CC[C@@H]4[C@@]5(C)CC[C@H](OC(C)=O)C(C)(C)[C@@H]5CC[C@@]4(C)[C@]2(C)CC3)cc(OC)c1OC | 37.2 µM | 28.7 µM | 21.1 µM | 36.5 µM | 30.5 µM | > 50 µM | 14.8 µM | < 5% | – | – | – |
| COc1ccc(NC(=O)[C@]23CC[C@@H](C)[C@H](C)[C@H]2C2=CC[C@@H]4[C@@]5(C)CCC(=O)C(C)(C)[C@@H]5CC[C@@]4(C)[C@]2(C)CC3)cc1OC | 32.5 µM | 28.4 µM | 30.2 µM | 38.7 µM | 37.3 µM | > 50 µM | > 20 µM | < 5% | – | – | – |
| COc1cccc(NC(=O)COC(=O)[C@]23CC[C@@H](C)[C@H](C)[C@H]2C2=CC[C@@H]4[C@@]5(C)CCC(=O)C(C)(C)[C@@H]5CC[C@@]4(C)[C@]2(C)CC3)c1 | > 50 µM | > 50 µM | > 50 µM | > 50 µM | > 50 µM | > 50 µM | – | – | – | – | – |
| COc1cc(NC(=O)COC(=O)[C@]23CC[C@@H](C)[C@H](C)[C@H]2C2=CC[C@@H]4[C@@]5(C)CCC(=O)C(C)(C)[C@@H]5CC[C@@]4(C)[C@]2(C)CC3)cc(OC)c1OC | 38.7 µM | 27.9 µM | 39.6 µM | 35.8 µM | 37.8 µM | > 50 µM | > 20 µM | < 5% | – | – | – |
| COc1cc(NC(=O)[C@]23CC[C@@H](C)[C@H](C)[C@H]2C2=CC[C@@H]4[C@@]5(C)CCC(=O)C(C)(C)[C@@H]5CC[C@@]4(C)[C@]2(C)CC3)cc(OC)c1OC | 40.1 µM | 29.9 µM | 34.3 µM | 41.2 µM | 39.8 µM | > 50 µM | > 20 µM | < 5% | – | – | – |
| C[C@H]1[C@H](C)CC[C@]2(C(=O)N3CCN(C)CC3)CC[C@]3(C)C(=CC[C@@H]4[C@@]5(C)CCC(=O)C(C)(C)[C@@H]5CC[C@]43C)[C@H]12 | 25.6 µM | 22.4 µM | 19.2 µM | 23.4 µM | 27.2 µM | > 50 µM | 15.5 µM | < 5% | – | – | – |
| COc1cccc(NC(=O)[C@]23CC[C@@H](C)[C@H](C)[C@H]2C2=CC[C@@H]4[C@@]5(C)CC[C@H](OC(C)=O)C(C)(C)[C@@H]5CC[C@@]4(C)[C@]2(C)CC3)c1 | > 50 µM | > 50 µM | > 50 µM | > 50 µM | > 50 µM | > 50 µM | – | – | – | – | – |
| COc1ccc(NC(=O)[C@]23CC[C@@H](C)[C@H](C)[C@H]2C2=CC[C@@H]4[C@@]5(C)CCC(=O)C(C)(C)[C@@H]5CC[C@@]4(C)[C@]2(C)CC3)cc1 | 29.7 µM | 21.1 µM | 28.1 µM | 39.9 µM | 32.5 µM | > 50 µM | > 20 µM | < 5% | – | – | – |
| COc1ccc(NC(=O)COC(=O)[C@]23CC[C@@H](C)[C@H](C)[C@H]2C2=CC[C@@H]4[C@@]5(C)CCC(=O)C(C)(C)[C@@H]5CC[C@@]4(C)[C@]2(C)CC3)cc1OC | 38.2 µM | 18.9 µM | 22.8 µM | 35.2 µM | 27.7 µM | > 50 µM | > 20 µM | < 5% | – | – | – |
| Cc1cccc(NC(=O)[C@]23CC[C@@H](C)[C@H](C)[C@H]2C2=CC[C@@H]4[C@@]5(C)CCC(=O)C(C)(C)[C@@H]5CC[C@@]4(C)[C@]2(C)CC3)c1 | > 50 µM | > 50 µM | > 50 µM | > 50 µM | > 50 µM | > 50 µM | – | – | – | – | – |
| Cc1ccc(NC(=O)[C@]23CC[C@@H](C)[C@H](C)[C@H]2C2=CC[C@@H]4[C@@]5(C)CCC(=O)C(C)(C)[C@@H]5CC[C@@]4(C)[C@]2(C)CC3)cc1C | 21.4 µM | 22.5 µM | 19.4 µM | 20.9 µM | 24.6 µM | > 50 µM | 15.2 µM | < 5% | – | – | – |
| CC[C@@]1(O)C(=O)OCc2c1cc1n(c2=O)Cc2cc3cc(O)ccc3nc2-1 [HYDROXYCAMPTOTHECIN] | – | 12.6 µM | 16.6 µM | 2.75 µM | – | 12.8 µM | – | – | – | – | – |
| C[C@H]1[C@H](C)CC[C@]2(C(=O)O)CC[C@]3(C)C(=CC[C@@H]4[C@@]5(C)CC[C@H](O)C(C)(C)[C@@H]5CC[C@]43C)[C@H]12 [URSOLIC ACID] | 27.6 µM | 30.2 µM | 32.2 µM | – | – | > 50 µM | > 20 µM | < 5% | – | – | – |
